# Screening data as filed in PubChem BioAssay.
# Hits are enriched below; roughly 1.1% of the tested compounds scored in any of these assays.
# PMI act satM6P = activators of human phosphomannose isomerase at near-saturating mannose 6-phosphate. P34949. coupled PMI enzyme assay, resazurin fluorescence, 20 min; hits give high values; 1 = untreated enzyme, 0 = substrate-free blank. AID 1216. actives 0.34% (n = 190,000). activation factor at 20 µM;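 active = activation factor of 2 or more at 20 µM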
# Target sequence (P34949 whole entry, looked up): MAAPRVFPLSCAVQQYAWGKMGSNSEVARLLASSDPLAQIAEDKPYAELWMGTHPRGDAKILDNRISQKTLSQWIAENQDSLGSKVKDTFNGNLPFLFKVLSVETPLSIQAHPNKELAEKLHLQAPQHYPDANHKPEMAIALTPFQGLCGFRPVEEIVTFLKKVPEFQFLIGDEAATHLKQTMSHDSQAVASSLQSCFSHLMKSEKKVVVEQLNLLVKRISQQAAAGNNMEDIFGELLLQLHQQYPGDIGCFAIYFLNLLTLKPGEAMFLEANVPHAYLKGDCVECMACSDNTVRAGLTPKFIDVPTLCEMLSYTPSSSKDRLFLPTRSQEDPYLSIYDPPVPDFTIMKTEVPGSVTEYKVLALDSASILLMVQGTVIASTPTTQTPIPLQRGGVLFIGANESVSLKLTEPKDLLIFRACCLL
#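 Technique: Diaphorase-driven resazurin-to-resorufin fluorescence, excitation 544, emission 590 nm | Assay system: Human PMI in coupled enzyme assay | Times: Enzyme reaction with compound 20 min at room temperature | Medium: HEPES-buffered pH 7.4 with magnesium and detergent | Reagent: Mannose-6-phosphate 1.0 mM (near-saturating) plus 0.22 mM NADP+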
# Diaphorase act = diaphorase activation or chemical reduction counter-screen. Diaphorase/resazurin coupled assay, resorufin fluorescence, 16 min; hits give high values; 1 = vehicle wells, 0 = NADH-free wells. activation factor at 20 µM. actives 0.005% (n = 190,000);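 active = diaphorase activity raised at least twofold by the compound at 20 µM; inactive = activation factor below 2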
#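 Test system: Clostridium kluyveri diaphorase, purified enzyme. Buffer or medium: 50 mM HEPES pH 7.4 buffer plus MgCl2 and Tween 20. Also added: 0.114 mM NADH and 0.1 mM resazurin, final amounts. Dosing: compound 20 µM once, DMSO 1%. Schedule: 16 min enzyme reaction, ambient temperature. Detection: fluorescence of resorufin, 544 nm excitation, 590 nm emission.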
# PMI act = activators of human phosphomannose isomerase. activation factor at 20 µM. actives 0.005% (n = 190,000). purified human PMI, coupled resazurin fluorescence, 20 min; hits give high values; 1 = vehicle control, 0 substrate-free wells. P34949;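 active = activation factor of 2 or more at 20 µM, relative to plate controls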
# G6PDH counter = counter-screen for G6PDH assay hits: L. mesenteroides G6PDH inhibition; actives 0.12% (n = 200,000); Purified L. mesenteroides G6PDH, diaphorase/resazurin coupled fluorescence, 45 min; AID 1020; inhibition, % at 5 µM; in the data active = inhibition above about 50%
# TbHK1 inh = T. brucei hexokinase 1 inhibition. recombinant TbHK1, G6PDH-coupled NADH A340. actives 0.11% (n = 220,000). inhibition, % at 10 µM;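 active = inhibition of 50% or more in the single-dose primary screen; inactive = inhibition below 50%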
# Diaph inh CS = inhibits diaphorase or chemically oxidizes, flagging diaphorase assay artifacts; diaphorase resazurin-to-resorufin fluorescence, NADH, 16 min; bacterial (C. kluyveri) enzyme, not human; inhibition, % at 20 µM; actives 0.69% (n = 190,000);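 active = primary screen inhibition at 20 µM above a set limit, cut at about 50% in these data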
#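 System: Bacterial diaphorase enzyme (C. kluyveri) | Incubation: 16-min room-temperature incubation before reading | Benchmarks: No-NADH positive control and DMSO neutral control | Measured by: Resorufin fluorescence 544/590 nm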
# Hits are given with their value; . = inactive; / = no result given.
SMILES,PMI act satM6P,Diaphorase act,PMI act,G6PDH counter,TbHK1 inh,Diaph inh CS
COc1ccc(NC(=S)Nc2ccc3nsnc3c2)cc1,.,.,.,56.8,.,59.0
CC(C)c1ccc(/C=N/n2cnnc2)cc1,/,/,/,/,.,/
Cc1ccc(SC(C)C(=O)Nc2ccc(S(=O)(=O)N3CCOCC3)cc2)cc1 (configuration not stated),.,.,.,.,.,52.7
C/C(=N\Nc1cccc2cccnc12)c1ccc(C)cc1,2.1,.,.,.,.,.
COc1cc(/C=C(\C#N)c2nc3ccccc3[nH]2)cc(Br)c1OCc1ccccc1,.,.,.,.,.,.
COc1ccc(C2NC(=O)NC3=C2CCc2ccccc23)cc1 (configuration not stated),.,.,.,.,.,74.1
C[C@@H]1O[C@@H](Oc2c(-c3cc(O)c(O)c(O)c3)oc3cc(O)cc(O)c3c2=O)[C@H](O)[C@H](O)[C@H]1O,.,.,.,.,.,71
Cn1ncc(N=Cc2c(O)ccc3ccccc23)c1C(=O)Nc1cccc(Cl)c1,.,.,.,.,.,.
COCCNC(=S)Nc1ccc2nsnc2c1,.,.,.,.,.,53.2
COc1cc([N+](=O)[O-])cc2cc(C(=O)N3CCCC3)c(=O)oc12,/,/,/,.,.,/
COc1ccc(Cn2nnnc2C(C(C)C)N2CCN(c3ccccc3OC)CC2)cc1 (configuration not stated),.,.,.,.,.,.
O=C(Nc1ccc(Cl)cc1)[C@@H]1[C@@H]2C(=O)N(c3cccc(F)c3)C(=O)[C@@H]2[C@H]2C=CC=NN21,/,/,/,/,.,/
COc1cc(C=O)ccc1Oc1nc(Nc2ccc(F)cc2F)nc(N2CCOCC2)n1,.,.,.,.,.,.
COc1ccc(-c2cc3nnc(-c4ccccc4)nc3s2)cc1,2.5,.,.,.,.,.
Cc1ccc(S(=O)(=O)N=Nc2c(O)[nH]c3ccccc23)cc1C,2.2,.,.,.,.,.
Clc1ncnc2scc(-c3ccccc3)c12,.,.,.,.,.,.
CCCCCCCCCCCCCCCC[n+]1ccc(C(N)=O)cc1,.,.,.,.,64.3,.
CCCc1cc2c(=O)c(-c3nc4ccccc4s3)c(COCC(=O)O)oc2cc1O,.,.,.,.,.,.
COc1ccc(/C=N/Nc2nn3cnnc3c3ccccc23)cc1,/,/,/,/,.,/
O=[N+]([O-])c1cccc(-n2nnnc2CNCc2ccccc2)c1,/,/,/,/,.,/
O=C(Nc1ccnc(=O)[nH]1)c1sc2ccccc2c1Cl,/,/,/,/,.,/
Cc1nc(/N=C(\N)N(C)C)[nH]c(=O)c1C,/,/,/,/,.,/
Cc1c(Br)c(O)c(Br)c2sc(=O)oc12,/,/,/,/,.,/
CC(C)CSc1n[nH]c(=S)s1,.,.,.,.,.,.
COc1ccc(/C=N/NC(=O)c2nn(-c3ccc(C)c(C)c3)c(=O)c3ccccc23)cc1,.,.,.,.,.,.
SMILES,PMI act satM6P,Diaphorase act,PMI act,G6PDH counter,TbHK1 inh,Diaph inh CS
COc1ccccc1-c1nc(COc2ccc(Cl)cc2Cl)no1,/,/,/,/,.,/
COc1ccc(N(C)C(=O)Nc2ccc3c(c2)nnn3C)cc1,.,.,.,.,.,.
Nc1[nH]n2c(=O)cc(-c3ccccc3)nc2c1N=Nc1ccc2c(c1)OCO2,.,.,.,.,.,68.5
O=[N+]([O-])/C(C(Cl)=C(Cl)Cl)=C1\Nc2ccccc2O1,/,/,/,/,.,/
Cc1ccc(C)c(NC(=O)CN(C)S(=O)(=O)c2cccc3cccnc23)c1,/,/,/,/,.,/
O=C(N/N=C/c1ccncc1)C1CC1(c1ccccc1)c1ccccc1 (configuration not stated),/,/,/,/,.,/
S=C(Nc1cccnc1)Nc1cccc2cnccc12,.,.,.,.,.,62
CCOC(=O)c1c(-c2cccc3ccccc23)csc1NC(=O)C1C2CCC(O2)C1C(=O)O (configuration not stated),.,.,.,.,.,.
